From ChEMBL document CHEMBL4680072, “Synthesis and evaluation of a radioiodinated 4,6-diaryl-3-cyano-2-pyridinone derivative as a survivin targeting SPECT probe for tumor imaging” (Bioorg Med Chem Lett, 2016)

Experiments:
[1] = Biodistribution in lung of BALB/c nu/nu mouse xenografted with human MDA-MB-231 cells at 7.4 kBq, iv using [125I] labeled compound measured after 30 mins by gamma counter method; assay type: ADME, organism-based; details: in vivo, 0.5 h
Outline: (§1)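 Radioactivity in each excised tissue is expressed as percent injected dose per gram (% ID/g). Each value is the mean (SD) of three tumor-bearing mice per time point (n = 3).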

[2] = Biodistribution in brain of BALB/c nu/nu mouse xenografted with human MDA-MB-231 cells at 7.4 kBq, iv using [125I] labeled compound measured after 180 mins by gamma counter method; assay type: ADME, organism-based; details: in vivo, 3 h; outline: as §1
[3] = Biodistribution in pancreas of BALB/c nu/nu mouse xenografted with human MDA-MB-231 cells at 7.4 kBq, iv using [125I] labeled compound measured after 60 mins by gamma counter method; assay type: ADME, organism-based; details: in vivo, 1 h; outline: as §1
[4] = Biodistribution in pancreas of BALB/c nu/nu mouse xenografted with human MDA-MB-231 cells at 7.4 kBq, iv using [125I] labeled compound measured after 30 mins by gamma counter method; assay type: ADME, organism-based; details: in vivo, 0.5 h; outline: as §1
[5] = Biodistribution in kidney of BALB/c nu/nu mouse xenografted with human MDA-MB-231 cells at 7.4 kBq, iv using [125I] labeled compound measured after 60 mins by gamma counter method; assay type: ADME, organism-based; details: in vivo, 1 h; outline: as §1
[6] = Biodistribution in blood of BALB/c nu/nu mouse xenografted with human MDA-MB-231 cells at 7.4 kBq, iv using [125I] labeled compound measured after 60 mins by gamma counter method; assay type: ADME, organism-based; details: in vivo, 1 h; outline: as §1
[7] = Biodistribution in spleen of BALB/c nu/nu mouse xenografted with human MDA-MB-231 cells at 7.4 kBq, iv using [125I] labeled compound measured after 30 mins by gamma counter method; assay type: ADME, organism-based; details: in vivo, 0.5 h; outline: as §1
[8] = Biodistribution in stomach of BALB/c nu/nu mouse xenografted with human MDA-MB-231 cells at 7.4 kBq, iv using [125I] labeled compound measured after 60 mins by gamma counter method; assay type: ADME, organism-based; details: in vivo, 1 h; outline: as §1
[9] = Biodistribution in tumor of BALB/c nu/nu mouse xenografted with human MDA-MB-231 cells at 7.4 kBq, iv using [125I] labeled compound measured after 30 mins by gamma counter method; assay type: ADME, organism-based, Neoplasm; details: in vivo, 0.5 h; outline: as §1
[10] = Biodistribution in liver of BALB/c nu/nu mouse xenografted with human MDA-MB-231 cells at 7.4 kBq, iv using [125I] labeled compound measured after 60 mins by gamma counter method; assay type: ADME, organism-based; details: in vivo, 1 h; outline: as §1
[11] = Biodistribution in lung of BALB/c nu/nu mouse xenografted with human MDA-MB-231 cells at 7.4 kBq, iv using [125I] labeled compound measured after 180 mins by gamma counter method; assay type: ADME, organism-based; details: in vivo, 3 h; outline: as §1
[12] = Biodistribution in liver of BALB/c nu/nu mouse xenografted with human MDA-MB-231 cells at 7.4 kBq, iv using [125I] labeled compound measured after 180 mins by gamma counter method; assay type: ADME, organism-based; details: in vivo, 3 h; outline: as §1
[13] = Biodistribution in blood of BALB/c nu/nu mouse xenografted with human MDA-MB-231 cells at 7.4 kBq, iv using [125I] labeled compound measured after 180 mins by gamma counter method; assay type: ADME, organism-based; details: in vivo, 3 h; outline: as §1
[14] = Biodistribution in tumor of BALB/c nu/nu mouse xenografted with human MDA-MB-231 cells at 7.4 kBq, iv using [125I] labeled compound measured after 180 mins by gamma counter method; assay type: ADME, organism-based, Neoplasm; details: in vivo, 3 h; outline: as §1
[15] = Biodistribution in brain of BALB/c nu/nu mouse xenografted with human MDA-MB-231 cells at 7.4 kBq, iv using [125I] labeled compound measured after 30 mins by gamma counter method; assay type: ADME, organism-based; details: in vivo, 0.5 h; outline: as §1
[16] = Biodistribution in brain of BALB/c nu/nu mouse xenografted with human MDA-MB-231 cells at 7.4 kBq, iv using [125I] labeled compound measured after 60 mins by gamma counter method; assay type: ADME, organism-based; details: in vivo, 1 h; outline: as §1
[17] = Biodistribution in muscle of BALB/c nu/nu mouse xenografted with human MDA-MB-231 cells at 7.4 kBq, iv using [125I] labeled compound measured after 180 mins by gamma counter method; assay type: ADME, organism-based, Muscle tissue; details: in vivo, 3 h; outline: as §1
[18] = Biodistribution in tumor of BALB/c nu/nu mouse xenografted with human MDA-MB-231 cells at 7.4 kBq, iv using [125I] labeled compound measured after 60 mins by gamma counter method; assay type: ADME, organism-based, Neoplasm; details: in vivo, 1 h; outline: as §1
[19] = Biodistribution in spleen of BALB/c nu/nu mouse xenografted with human MDA-MB-231 cells at 7.4 kBq, iv using [125I] labeled compound measured after 60 mins by gamma counter method; assay type: ADME, organism-based; details: in vivo, 1 h; outline: as §1
[20] = Biodistribution in spleen of BALB/c nu/nu mouse xenografted with human MDA-MB-231 cells at 7.4 kBq, iv using [125I] labeled compound measured after 180 mins by gamma counter method; assay type: ADME, organism-based; details: in vivo, 3 h; outline: as §1
[21] = Biodistribution in heart of BALB/c nu/nu mouse xenografted with human MDA-MB-231 cells at 7.4 kBq, iv using [125I] labeled compound measured after 30 mins by gamma counter method; assay type: ADME, organism-based; details: in vivo, 0.5 h; outline: as §1
[22] = Biodistribution in kidney of BALB/c nu/nu mouse xenografted with human MDA-MB-231 cells at 7.4 kBq, iv using [125I] labeled compound measured after 30 mins by gamma counter method; assay type: ADME, organism-based; details: in vivo, 0.5 h; outline: as §1
[23] = Biodistribution in stomach of BALB/c nu/nu mouse xenografted with human MDA-MB-231 cells at 7.4 kBq, iv using [125I] labeled compound measured after 30 mins by gamma counter method; assay type: ADME, organism-based; details: in vivo, 0.5 h; outline: as §1
[24] = Biodistribution in heart of BALB/c nu/nu mouse xenografted with human MDA-MB-231 cells at 7.4 kBq, iv using [125I] labeled compound measured after 60 mins by gamma counter method; assay type: ADME, organism-based; details: in vivo, 1 h; outline: as §1
[25] = Biodistribution in muscle of BALB/c nu/nu mouse xenografted with human MDA-MB-231 cells at 7.4 kBq, iv using [125I] labeled compound measured after 30 mins by gamma counter method; assay type: ADME, organism-based, Muscle tissue; details: in vivo, 0.5 h; outline: as §1
[26] = Biodistribution in intestine of BALB/c nu/nu mouse xenografted with human MDA-MB-231 cells at 7.4 kBq, iv using [125I] labeled compound measured after 60 mins by gamma counter method; assay type: ADME, organism-based; details: in vivo, 1 h; outline: as §1
[27] = Biodistribution in intestine of BALB/c nu/nu mouse xenografted with human MDA-MB-231 cells at 7.4 kBq, iv using [125I] labeled compound measured after 30 mins by gamma counter method; assay type: ADME, organism-based; details: in vivo, 0.5 h; outline: as §1
[28] = Biodistribution in pancreas of BALB/c nu/nu mouse xenografted with human MDA-MB-231 cells at 7.4 kBq, iv using [125I] labeled compound measured after 180 mins by gamma counter method; assay type: ADME, organism-based; details: in vivo, 3 h; outline: as §1
[29] = Biodistribution in muscle of BALB/c nu/nu mouse xenografted with human MDA-MB-231 cells at 7.4 kBq, iv using [125I] labeled compound measured after 60 mins by gamma counter method; assay type: ADME, organism-based, Muscle tissue; details: in vivo, 1 h; outline: as §1
[30] = Biodistribution in intestine of BALB/c nu/nu mouse xenografted with human MDA-MB-231 cells at 7.4 kBq, iv using [125I] labeled compound measured after 180 mins by gamma counter method; assay type: ADME, organism-based; details: in vivo, 3 h; outline: as §1
[31] = Biodistribution in heart of BALB/c nu/nu mouse xenografted with human MDA-MB-231 cells at 7.4 kBq, iv using [125I] labeled compound measured after 180 mins by gamma counter method; assay type: ADME, organism-based; details: in vivo, 3 h; outline: as §1
[32] = Biodistribution in liver of BALB/c nu/nu mouse xenografted with human MDA-MB-231 cells at 7.4 kBq, iv using [125I] labeled compound measured after 30 mins by gamma counter method; assay type: ADME, organism-based; details: in vivo, 0.5 h; outline: as §1
[33] = Biodistribution in blood of BALB/c nu/nu mouse xenografted with human MDA-MB-231 cells at 7.4 kBq, iv using [125I] labeled compound measured after 30 mins by gamma counter method; assay type: ADME, organism-based; details: in vivo, 0.5 h; outline: as §1
[34] = Biodistribution in lung of BALB/c nu/nu mouse xenografted with human MDA-MB-231 cells at 7.4 kBq, iv using [125I] labeled compound measured after 60 mins by gamma counter method; assay type: ADME, organism-based; details: in vivo, 1 h; outline: as §1
[35] = Biodistribution in kidney of BALB/c nu/nu mouse xenografted with human MDA-MB-231 cells at 7.4 kBq, iv using [125I] labeled compound measured after 180 mins by gamma counter method; assay type: ADME, organism-based; details: in vivo, 3 h; outline: as §1
[36] = Biodistribution in stomach of BALB/c nu/nu mouse xenografted with human MDA-MB-231 cells at 7.4 kBq, iv using [125I] labeled compound measured after 180 mins by gamma counter method; assay type: ADME, organism-based; details: in vivo, 3 h; outline: as §1

Question: With CCCN1CCC(C(=O)N(C)Cc2cc(Cl)cc(-c3cc(-c4cc(C(F)(F)F)ccc4[125I])c(C#N)c(=O)[nH]3)c2O)CC1 as the molecule, how does the Drug uptake [1] read?
Answer: 2.25 % ID/g

Question: And the Drug uptake [2]?
Answer: 0.05 % ID/g

Question: And the Drug uptake [3]?
Answer: 0.55 % ID/g

Question: What about the Drug uptake [4] of the same molecule?
Answer: 2.22 % ID/g

Question: What about the Drug uptake [5] of the same molecule?
Answer: 1.5 % ID/g

Question: What about the Drug uptake [6] of the same molecule?
Answer: 0.72 % ID/g

Question: What about the Drug uptake [7] of the same molecule?
Answer: 2.27 % ID/g

Question: And the Drug uptake [8]?
Answer: 5.33 % ID/g

Question: What about the Drug uptake [9] of the same molecule?
Answer: 0.51 % ID/g

Question: What about the Drug uptake [10] of the same molecule?
Answer: 10.01 % ID/g

Question: And the Drug uptake [11]?
Answer: 1.35 % ID/g

Question: What about the Drug uptake [12] of the same molecule?
Answer: 5.68 % ID/g

Question: And the Drug uptake [13]?
Answer: 0.99 % ID/g

Question: What about the Drug uptake [14] of the same molecule?
Answer: 0.65 % ID/g

Question: What about the Drug uptake [15] of the same molecule?
Answer: 0.07 % ID/g

Question: What about the Drug uptake [16] of the same molecule?
Answer: 0.06 % ID/g

Question: What about the Drug uptake [17] of the same molecule?
Answer: 0.33 % ID/g

Question: What about the Drug uptake [18] of the same molecule?
Answer: 0.63 % ID/g

Question: And the Drug uptake [19]?
Answer: 1.1 % ID/g

Question: What about the Drug uptake [20] of the same molecule?
Answer: 0.71 % ID/g

Question: What about the Drug uptake [21] of the same molecule?
Answer: 0.84 % ID/g

Question: What about the Drug uptake [22] of the same molecule?
Answer: 3.02 % ID/g

Question: And the Drug uptake [23]?
Answer: 3.54 % ID/g

Question: And the Drug uptake [24]?
Answer: 0.53 % ID/g

Question: And the Drug uptake [25]?
Answer: 0.42 % ID/g

Question: What about the Drug uptake [26] of the same molecule?
Answer: 25.3 % ID/g

Question: And the Drug uptake [27]?
Answer: 10.1 % ID/g

Question: And the Drug uptake [28]?
Answer: 0.61 % ID/g

Question: What about the Drug uptake [29] of the same molecule?
Answer: 0.29 % ID/g

Question: What about the Drug uptake [30] of the same molecule?
Answer: 21.5 % ID/g

Question: And the Drug uptake [31]?
Answer: 0.51 % ID/g

Question: What about the Drug uptake [32] of the same molecule?
Answer: 16.3 % ID/g

Question: And the Drug uptake [33]?
Answer: 1.36 % ID/g

Question: What about the Drug uptake [34] of the same molecule?
Answer: 1.43 % ID/g

Question: What about the Drug uptake [35] of the same molecule?
Answer: 1.22 % ID/g

Question: What about the Drug uptake [36] of the same molecule?
Answer: 6.21 % ID/g
